Runt-SMMHC FRET: inhibitors of RUNX1 Runt–CBFb-SMMHC binding, primary screen, biochemical, FRET, Cerulean-Runt, Venus-CBFb-SMMHC, uHTS; actives 0.74% (n = 220,000); inhibition, % at 20 µM; Cerulean-Runt/Venus-CBFb-SMMHC FRET ratio 530/480, 1 h; AID 1434, 2008;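 active = mean inhibition across duplicate retests at 20 µM reaching about 50%, limit read from the data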;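 note: inhibitors lower the FRET ratio by blocking Runt binding to CBFb-SMMHC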
RanGTP-Imp inh: inhibitors of RanGTP-importin-beta interaction, primary screen, biochemical, FRET, CFP-Ran, YFP-importin-beta, homogeneous | Ran GTPase (GTP-bound) - importin-beta complex | cell-free CFP-Ran/YFP-importin-beta FRET ratio | inhibition, % (no concentration beside the values) | actives 1.1% (n = 300,000) | AID 2216, 2009;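 active = more than half of the replicate wells show a fall in the fluorescence ratio signal beyond about 16%, limit read from the data, passing the limit was not always enough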
Runt-CBFb FRET: inhibitors of RUNX1 Runt–CBFb binding, primary screen, biochemical, FRET, Cerulean-Runt, Venus-CBFb, uHTS; Cerulean-Runt/Venus-CBFb FRET ratio 530/480, 1 h; inhibition, % at 20 µM; actives 0.46% (n = 220,000); AID 1496, 2009;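 active = inhibition over about 50% at 20 µM in the single-dose screen, limit read from the data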
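Reagent – Venus-CBFb binding partner, 100 nM · Assay system – Cerulean-tagged RUNX1 Runt domain (FRET donor) fusion protein · Input – 100 nM per protein · Incubation – two 1 h room-temperature incubations shielded from light · Measured by – FRET fluorescence · Medium – Tris buffer pH 7.5 with salts and BSA · Benchmarks – unlabeled CBFb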
Wee1 stabilizer: Wee1 degradation inhibitors, primary screen, cell-based, HeLa, Wee1K328M-luciferase, luminescence | HeLa Luc-Wee1K328M stability; 100% = proteasome inhibitor MG132 effect | actives 1.2% (n = 220,000) | reporter increase, % at 5 µM | AID 1321, 2008 | Wee1-like protein kinase (Homo sapiens), P30291;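 active = activation above the mean of all tested compounds plus 3 SD, set per screening run, cut at about 8.8% in these data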;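 note: cells exposed to compound for 20 h before luminescence read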
Target sequence (P30291 whole entry K328M): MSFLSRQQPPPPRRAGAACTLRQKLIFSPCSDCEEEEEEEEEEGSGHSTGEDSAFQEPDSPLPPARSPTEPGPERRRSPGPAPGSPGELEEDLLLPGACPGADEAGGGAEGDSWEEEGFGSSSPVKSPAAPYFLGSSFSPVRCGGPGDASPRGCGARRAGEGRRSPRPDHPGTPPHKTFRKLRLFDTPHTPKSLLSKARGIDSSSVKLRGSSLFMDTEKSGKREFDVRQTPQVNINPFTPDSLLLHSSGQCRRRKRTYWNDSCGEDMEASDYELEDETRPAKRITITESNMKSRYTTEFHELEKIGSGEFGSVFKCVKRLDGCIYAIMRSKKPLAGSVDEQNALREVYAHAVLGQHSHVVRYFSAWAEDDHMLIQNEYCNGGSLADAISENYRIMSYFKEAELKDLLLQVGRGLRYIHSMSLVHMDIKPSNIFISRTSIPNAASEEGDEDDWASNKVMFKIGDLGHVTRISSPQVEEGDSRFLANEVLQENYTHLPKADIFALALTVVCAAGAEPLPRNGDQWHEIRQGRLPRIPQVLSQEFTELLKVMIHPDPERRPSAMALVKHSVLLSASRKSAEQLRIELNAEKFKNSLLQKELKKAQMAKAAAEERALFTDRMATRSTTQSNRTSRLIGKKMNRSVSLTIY
PHOSPHO1 inh: PubChem AID 1565; Phosphoethanolamine/phosphocholine phosphatase (Homo sapiens), Q8TCT1; recombinant PHOSPHO1, absorbance phosphatase assay; inhibition, % at 13.3 µM; actives 1.1% (n = 290,000); in the data active = inhibition above about 60%
Efa HMGR inh: inhibitors of E. faecalis class II HMGR, primary screen, biochemical, Enterococcus faecalis; HMG-CoA reductase (Enterococcus faecalis, mvaE); purified E. faecalis HMGR, NADPH absorbance 340 nm kinetic; inhibition, % at 10 µM; actives 0.41% (n = 190,000); AID 1066, 2008;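 active = inhibition above a set limit, the median over all tested compounds plus 3 SD, cut at about 9.5% in these data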;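 note: enzyme runs in reverse so mevalonate oxidation gives rising NADPH absorbance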
YIC FRET counter: YIC intramolecular FRET probe signal interference, dose response, counter-screen for RanGTP-importin-beta inhibitor project, biochemical, fluorescence FRET. shares compounds with RanGTP-Imp inh. Purified YIC probe, intramolecular FRET ratio YFP/CFP. IC50, µM. actives 40% (n = 1,000). AID 435026, 2010;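 active = fitted half-maximal inhibitory concentration no more than tenfold above the top dose tested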
A number is an active result; n = inactive; x = no result shown. This is a sample that favours compounds with a hit; in the whole collection about 3.4% have one here.

SMILES	Runt-SMMHC FRET	RanGTP-Imp inh	Runt-CBFb FRET	Wee1 stabilizer	PHOSPHO1 inh	Efa HMGR inh	YIC FRET counter
Cn1c(=O)cc(N2CCCCC2)[nH]c1=O	n	19	n	n	n	n	n
CCOC(=O)N1CCN(c2cc(=O)n(Cc3ccc(F)cc3)c(=O)[nH]2)CC1	n	26	n	n	n	n	n
CCCCn1c(=N)c(S(=O)(=O)c2ccc(Br)cc2)cc2c(=O)n3cccc(C)c3nc21	x	n	x	x	n	x	x
COc1ccc([N+](=O)[O-])cc1NC(=O)CSc1ncccn1	n	20	n	n	n	n	n
CC(=O)c1c(N2CCN(C)CC2)nc(=S)n(-c2cc(C)ccc2C)c1C	74	34	n	n	n	n	n
CC1CCCCC1NC(=O)CCCn1c(=S)[nH]c2ccccc2c1=O (centres undefined)	n	n	n	n	n	n	x
O=C(Nc1cnc2ccccc2c1)c1cccc(-n2cnnn2)c1	n	19	n	n	n	n	n
CCOC(=O)C1=C(C)N(CCCC(=O)O)C(=O)NC1c1cc2ccccc2c2ccccc12 (centres undefined)	x	n	x	x	x	x	x
O=C(NCc1ccccc1C(F)(F)F)C1CC(c2ccc(C(F)(F)F)cc2)=NO1 (centres undefined)	n	17	n	x	n	x	n
NS(=O)(=O)c1cccc(NC(=O)CCSc2ccc(Cl)cc2)c1	n	19	n	n	n	n	n
O=C(CN1C(=O)NC2(CCCC2)C1=O)Nc1nc2c(F)cc(F)cc2s1	x	20	x	x	x	x	n
CNc1cc(F)nc(F)n1	n	27	n	n	n	n	22
COc1ccc(-c2cc(C(=O)NC3CC3)c3ccccc3n2)cc1	x	n	x	x	n	x	x
O=C(O)c1ccccc1C(=O)Nc1nccs1	n	n	n	n	n	n	x
O=c1[nH]c2c(s1)C(c1ccco1)C1C3CCC(C3)C1S2 (centres undefined)	n	24	n	n	n	n	n
CC12CCC(c3c(C(=O)O)nn(-c4ccccc4)c31)C2(C)C (centres undefined)	n	n	n	n	n	n	x
COc1ccc(CNC(=O)C2CC(=O)N(C3CCCCC3)C2)cc1 (centres undefined)	x	21	x	x	n	x	n
CCc1nc(SCC(=O)O)c(C#N)cc1C	n	n	n	n	n	n	x
N#Cc1cc2cc3c(cc2nc1N1CCOCC1)OCO3	109	39	97	n	n	n	9
Cc1ccc(Nc2cc(C)nn2-c2nc(C)cc(C)n2)cc1	n	24	n	n	n	n	n
CCN(CC)S(=O)(=O)c1ccc2oc(C(=O)NCCCN3CCOCC3)c(C)c2c1	n	17	n	n	n	n	n
Cc1cccc2sc(NC(=O)CN3C(=O)NC4(CCCC4)C3=O)nc12	x	n	x	x	n	x	x
C#CCN(Cc1ccco1)C(=O)c1ccc(OC2CCN(Cc3ccccn3)CC2)cc1	x	n	x	x	n	x	x
CC1CN(c2nc3ccccc3nc2SCC(=O)Nc2cccc(C(F)(F)F)c2)CC(C)O1 (centres undefined)	x	n	x	x	x	x	x
Cc1c(C)c2cc(Cl)c(O)c(CN(C)C)c2oc1=O	81	33	92	n	n	n	29
SMILES	Runt-SMMHC FRET	RanGTP-Imp inh	Runt-CBFb FRET	Wee1 stabilizer	PHOSPHO1 inh	Efa HMGR inh	YIC FRET counter
O=C(CNC(=O)OCc1ccccc1)Oc1ccc2ccc(=O)oc2c1	x	n	x	x	n	x	x
CC(=O)C1=C(C)NC(SCC(=O)c2ccc(F)cc2)=C(C#N)C1c1ccco1 (centres undefined)	n	n	n	n	n	n	x
O=C(CSc1nc2ncc(Br)cc2[nH]1)Nc1ccc2c(c1)OCO2	n	n	n	n	n	n	x
COc1ccc(OC(=O)C2CC(=O)N(c3ccc(C)cc3)C2)cc1 (centres undefined)	n	22	n	n	n	n	n
CCOC(=O)C1(Cc2cccc(OC)c2)CCN(Cc2cccc3c2OCO3)CC1	n	n	n	n	n	n	x
CCCn1c(=O)c2c(nc3n2CCCN3CCc2ccc(OC)c(OC)c2)n(C)c1=O	x	n	x	x	n	x	x
COc1cc(/C(C)=C/c2ccccc2)c2c(c1)oc1ccccc12	x	n	x	x	n	x	x
Cc1ccc(Cl)cc1-n1c(=O)cc(N2CC(C)OC(C)C2)[nH]c1=O (centres undefined)	n	56	n	n	n	n	n
Cc1sc2ncnc(NCc3cccnc3)c2c1C	n	37	n	n	n	n	n
COC(CN(C)C(=O)C1CCCN(S(=O)(=O)c2ccc3c(c2)oc(=O)n3C)C1)OC (centres undefined)	x	n	x	x	n	x	x
Cc1sc2nc(SCC(=O)NCc3ccco3)n(-c3ccccc3)c(=O)c2c1C	n	23	n	n	n	n	n
O=C(c1ccccc1)C1CCN(C(=O)c2c(F)cccc2F)CC1	x	n	x	x	n	x	x
Cc1nnc(N(C)C(=O)c2ccccn2)s1	n	n	n	n	n	n	x
Cc1[nH]c2ccccc2c1/C=C/c1nc2ccccc2c(=O)n1CCO	n	17	n	n	n	n	9
COC(=O)C1=CN(c2ccc(F)cc2)C=C(C(=O)OC)C1c1cccc([N+](=O)[O-])c1	x	n	x	x	n	x	x
COC(=O)c1ccc(CN2CCC(n3nccc3NC(=O)C3CC3)CC2)cc1	x	n	x	x	n	x	x
Cc1ccc(S(=O)(=O)N2CCOCC2)cc1NC(=O)COC(=O)Cc1ccsc1	n	n	n	n	n	n	x
CC(=O)N(/N=C1\Sc2ccccc2C1=O)c1ccccc1C	n	24	x	n	n	n	40
O=C(NCc1ccccc1)NC1CC2CCC(C1)N2Cc1ccco1 (centres undefined)	n	n	n	n	n	n	x
COc1ccc(C(=O)/C=C(\C)NCc2ccc3c(c2)OCO3)cc1	n	24	n	n	n	n	n
Cc1cnc(NC(=O)CSc2nc3ccccc3s2)s1	n	n	n	n	n	n	x
CCOc1ccc(N2C(=O)C3C4C=CC(CC4)C3C2=O)c([N+](=O)[O-])c1 (centres undefined)	n	20	n	n	n	n	n
O=C(NNC(=O)c1cccnc1)NC1CCCCC1	n	n	n	n	n	n	x
N#CC(c1nc2ccccc2nc1N1CCCC1)S(=O)(=O)c1ccccc1 (centres undefined)	n	n	n	n	n	n	x
COc1cccc(/C=C2\CCCCC2=O)c1	x	n	x	x	n	x	x
COc1ccc(S(=O)(=O)N2CCC(C(N)=O)CC2)cc1C(=O)N1CCCCCC1	x	n	x	x	n	x	x
Cc1ccc2cc(C#N)c(N3CCCC3)nc2c1C	53	26	n	n	n	n	5.3
COC(=O)C1=CN(Cc2ccccc2)C=C(C(=O)OC)C1c1ccc(O)c(OC)c1	x	28	x	x	n	x	n

Bioassay records from PubChem BioAssay.
